These results are taken from ChEMBL document CHEMBL3632514, “Radiolabelling and positron emission tomography of PT70, a time-dependent inhibitor of InhA, the Mycobacterium tuberculosis enoyl-ACP reductase” (Bioorg Med Chem Lett, 2015).

One series relates to Brain. Description: Drug uptake in iv dosed baboon brain measured over 15 to 90 mins by PET image analysis. Type of series: ADME, organism-based. To be noted: papio anubis, in vivo. The essentials: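 Baboon PET after i.v. radiolabelled drug, with images acquired for 90 min. Dose-corrected coronal images were summed over 15–90 min. Time-activity curves came from manually drawn regions of interest.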

Series [1] concerns Mycobacterium tuberculosis. In words: Binding affinity to Mycobacterium tuberculosis InhA assessed as residence time.
Series [2] relates to Liver. Description: Drug uptake in mouse liver measured at 40 mins. To be noted: in vivo. Type of series: ADME, tissue-based. The essentials:
(§1)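 Healthy mice were injected with [11C]-labelled tracer. Tissue radioactivity was measured at 20, 40 and 60 min post-injection and expressed as % injected dose/gram. Values are mean ± SD of three animals.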

The subject of series [3] is Blood. In words: Drug uptake in mouse blood measured at 60 mins. Type of series: ADME, tissue-based. To be noted: 1 h. The essentials:
as §1

For series [4], the system named is Kidney. In words: Drug uptake in mouse kidney measured at 20 mins. Type of series: ADME, tissue-based. The note with it: in vivo. The essentials:
as §1

A short description of series [5]: Drug uptake in iv dosed baboon heart measured over 90 mins by PET image analysis. Type of series: ADME, organism-based. To be noted: papio anubis, in vivo, 1.5 h. The essentials:
(§2)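 Dynamic PET scan of baboons over 90 min after i.v. [11C]-labelled radiotracer. Peripheral organ time-activity curves were derived from regions of interest drawn manually on the images.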

Series [6] has as its system Spleen. In words: Drug uptake in mouse spleen measured at 40 mins. Type of series: ADME, tissue-based. The note with it: in vivo. The essentials: as §1
The test system of series [7] is Lung. In words: Drug uptake in mouse lung measured at 60 mins. The note with it: in vivo, 1 h. Type of series: ADME, tissue-based. The essentials: as §1
Series [8] can be described thus: Drug uptake in iv dosed baboon blood measured over 90 mins by PET image analysis. The note with it: papio anubis, in vivo, 1.5 h. It counts as ADME, organism-based. The essentials:
as §2

Series [9] relates to Blood. In words: Drug uptake in mouse blood measured at 40 mins. Type of series: ADME, tissue-based. The essentials: as §1
A short description of series [10]: Drug uptake in iv dosed baboon lung measured over 90 mins by PET image analysis. Type of series: ADME, organism-based. To be noted: papio anubis, in vivo, 1.5 h. The essentials:
as §2

In series [11] the test system is Lung. In words: Drug uptake in mouse lung measured at 40 mins. It counts as ADME, tissue-based. To be noted: in vivo. The essentials:
as §1

Series [12] has as its system Spleen. In words: Drug uptake in mouse spleen measured at 60 mins. It counts as ADME, tissue-based. To be noted: in vivo, 1 h. The essentials: as §1
Series [13] relates to Lung. Description: Drug uptake in mouse lung measured at 20 mins. It counts as ADME, tissue-based. To be noted: in vivo. The essentials:
as §1

Series [14] is described as follows: Drug uptake in iv dosed baboon kidney measured over 90 mins by PET image analysis. Type of series: ADME, organism-based. To be noted: papio anubis, in vivo, 1.5 h. The essentials: as §2
The test system of series [15] is Lung. In words: Drug uptake in mouse lung pretreated with unlabelled compound for 1 hr followed by radiolabeled compound treatment measured after 20 mins by PET image analysis. Type of series: ADME, tissue-based. To be noted: in vivo. The essentials: (§3)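 Mice received a 200 mg/kg predose of unlabelled compound 1 h before [11C]-tracer injection. Tissue radioactivity was read 20 min after the tracer and given as % injected dose/gram, mean ± SD of three animals.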

Series [16] relates to Kidney. In words: Drug uptake in mouse kidney measured at 40 mins. Type of series: ADME, tissue-based. The note with it: in vivo. The essentials: as §1
Series [17] has as its system Spleen. Description: Drug uptake in mouse spleen pretreated with unlabelled compound for 1 hr followed by radiolabeled compound treatment measured after 20 mins by PET image analysis. Type of series: ADME, tissue-based. The note with it: in vivo. The essentials:
as §3

The nature of series [18]: Drug uptake in iv dosed baboon gallbladder measured over 90 to 120 mins by PET image analysis. Type of series: ADME, organism-based, Gall bladder. To be noted: papio anubis, in vivo.
Series [19] relates to Kidney. Description: Drug uptake in mouse kidney measured at 60 mins. Type of series: ADME, tissue-based. The note with it: in vivo, 1 h. The essentials: as §1
Series [20] in a line: Drug uptake in iv dosed baboon liver measured over 90 mins by PET image analysis. Type of series: ADME, organism-based. The note with it: papio anubis, in vivo, 1.5 h. The essentials:
as §2

The subject of series [21] is Spleen. In words: Drug uptake in mouse spleen measured at 20 mins. Type of series: ADME, tissue-based. To be noted: in vivo. The essentials: as §1
For series [22], the system named is Blood. In words: Drug uptake in mouse blood measured at 20 mins. Type of series: ADME, tissue-based. The essentials:
as §1

Series [23] concerns Liver. Description: Drug uptake in mouse liver measured at 60 mins. It counts as ADME, tissue-based. To be noted: in vivo, 1 h. The essentials:
as §1

Series [24] can be described thus: Drug uptake in iv dosed baboon spleen measured over 90 mins by PET image analysis. It counts as ADME, organism-based. The note with it: papio anubis, in vivo, 1.5 h. The essentials:
as §2

A short description of series [25]: Plasma protein binding in baboon after 10 mins. It counts as ADME, cell-free. To be noted: papio anubis.
For series [26], the system named is Mycobacterium tuberculosis. In words: Binding affinity to Mycobacterium tuberculosis InhA:NAD+ complex expressed in Escherichia coli BL21(DE3)pLysS assessed as residence time.
The nature of series [27]: Octanol-phosphate buffer partition coefficient, log D of the compound at pH 7.4. Type of series: physicochemical. To be noted: octanol/water. The essentials: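 Partitioning between octanol and pH 7.4 phosphate buffer, with the carbon-11 radiolabel used to report drug concentration in each phase.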

The structures appear in SMILES notation.

`CCCCCCc1ccc(Oc2ccccc2[11C]#N)c(O)c1`: the Drug uptake result in the series on Brain is on record as “Active”.
On to `NC(=O)C1=CN([C@@H]2O[C@H](COP(=O)(O)OP(=O)(O)OC[C@H]3O[C@@H](n4cnc5c(N)ncnc54)[C@H](O)[C@@H]3O)[C@@H](O)[C@H]2O)C=C[C@@H]1C(=O)c1ccncc1`, for which, in series [1], the TIME is 1 h.
`CCCCCCc1ccc(Oc2ccccc2[11CH3])c(O)c1`: the Drug uptake is listed as 15.7 %ID/cc with Liver [2]; 0.55 %ID/cc in the series with Blood [3]; 2.21 %ID/cc in the series on Kidney [4]; “Not Active” in series [5]; 0.93 %ID/cc in the series on Spleen [6]; 1.35 %ID/cc with Lung [7]. Besides, the Drug uptake entry in series [8] was “Not Active”; with Blood [9], 1.46 %ID/cc; in the series on Brain, “Active”; in [10], “Not Active”; with Lung [11], 1.26 %ID/cc; in the series on Spleen [12], 0.21 %ID/cc. Moreover, the Drug uptake is given as 1.36 %ID/cc in the series with Lung [13]; “Active” in series [14]; “Active” with Lung [15]; 1.45 %ID/cc with Kidney [16]; “Active” with Spleen [17]; “Active” in series [18]. Further, the Drug uptake in the series with Kidney [19] was 0.31 %ID/cc; in series [20], “Active”; in the series on Spleen [21], 1.82 %ID/cc; in the series with Blood [22], 1.7 %ID/cc; with Liver [23], 14.09 %ID/cc; in series [24], “Active”.
`CCCCCCc1ccc(Oc2ccccc2C)c(O)c1`: the PPB in series [25] amounted to 99.76%. For the same compound, the TIME in series [26] was 0.4 h. Besides, the logD in series [27] amounted to 3.65.
